The values that follow come from ChEMBL document CHEMBL1123710, “Molecular structure of the dihydropyridazinone cardiotonic 1,3-dihydro-3,3-dimethyl-5-(1,4,5,6-tetrahydro-6-oxo-pyridazinyl)- 2H-indol-2-one, a potent inhibitor of cyclic AMP phosphodiesterase” (1987).

Experiment [1] relates to Canis familiaris. The experiment is described as follows: Myocardial contractility was determined after intravenous administration in phenobarbital anesthetized dogs (n=4). It is filed as functional. As to conditions: Canis lupus familiaris, Myocardium. An outline of the steps: (§1)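 Dogs under anesthesia; Walton-Brodie strain-gauge arch sutured to right ventricle, tension set at 50 g. Increasing iv doses via femoral vein at 5-min intervals, peak responses recorded; vehicle injections tested. Inotropic ED50 by linear regression, mean ± SEM. Preload/afterload independence confirmed with dextran bolus and aortic compression.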

The test system of experiment [2] is Canis familiaris. The experiment can be described thus: Percent decrease in mean arterial blood pressure (MAP) was determined in anesthetized dogs. It is filed as functional, Canis lupus familiaris. The procedure, abridged:
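Femoral arterial pressure in anesthetized dogs via heparin-filled catheter and pressure transducer; baseline MAP 99 ± 3 mmHg. Escalating iv doses via femoral vein every 5 min, peak responses taken. Value is percent change in mean arterial pressure at the inotropic ED50 dose.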

Experiment [3] has as its system Canis familiaris. The experiment is described as follows: Percent increase in heart rate (HR) in anesthetized dogs was determined. It is filed as functional, Canis lupus familiaris.
Experiment [4] relates to Canis familiaris. The experiment can be described thus: Myocardial contractility was determined after intravenous administration in phenobarbital-anesthetized dogs (n=4). It is filed as functional. As to conditions: Canis lupus familiaris, Myocardium. The procedure, abridged:
as §1

In experiment [5] the test system is Canis familiaris. The experiment can be described thus: Myocardial contractility was determined after intravenous administration in phenobarbital-anesthetized dogs. It is filed as functional. As to conditions: Canis lupus familiaris, Myocardium. The procedure, abridged: as §1

In turn, `Cc1cc(O)nnc1-c1ccc2c(c1)C(C)(C)C(=O)N2` registered an ED50 with Canis familiaris [1] of 32.6 µg/kg. The molecule also gave a Decrease with Canis familiaris [2] of 20%. Besides, the Increase in the experiment with Canis familiaris [3] was 15%.

Consider `CC1CC(=O)NN=C1c1ccc2c(c1)C(C)(C)C(=O)N2` (configuration not stated), for which, in the experiment with Canis familiaris [4], the ED50 is 3.6 µg/kg. In addition, the Decrease in the experiment with Canis familiaris [2] is given as 31%. Moreover, the Increase with Canis familiaris [3] worked out at 20%.

On to `CC1(C)C(=O)Nc2ccc(-c3ccc(O)nn3)cc21`, for which the Decrease in the experiment with Canis familiaris [2] worked out at 18%. For the same molecule, in the experiment on Canis familiaris [3], the Increase stood at 24%. In addition, in the experiment with Canis familiaris [5], the ED50 worked out at 7.4 µg/kg.

Turning to `CC1(C)C(=O)Nc2ccc(C3=NNC(=O)CC3)cc21` [INDOLIDAN], the ED50 in the experiment on Canis familiaris [4] came to 6.8 µg/kg. The Decrease with Canis familiaris [2] worked out at 15%. This molecule also had an Increase with Canis familiaris [3] of 12%.
